High-throughput results from PubChem.
Most compounds without a hit are left out; they make up all but 1.8% or so of the library.
A1 inh: inhibitors of the anti-apoptotic protein A1, read as caspase activation | caspase activation, % (concentration not given with the values) | hit rate 0.066% among 330,000 | AID 2462 | MEF A1-2A-BIM cells, Caspase-Glo 3/7 luminescence, 3 h; percent of clofoctol response, vehicle zero;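 active means over half of replicate activation scores above 10%, or exactly half above 10 with the replicate mean above 10; inconclusive means replicate mean below 10 yet half the replicates above 10; inactive means over half of replicates below 10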
ATG4B inhibitor: blocks human ATG4B protease cleavage of LC3 substrate; inhibition, % at 8.33 µM; hit rate 0.51% among 340,000; Q9Y4P1; ATG4B cleavage of LC3-PLA2, NBD-HPC fluorescence, 1 h; in the data active means inhibition above about 40%
Target sequence (Q9Y4P1 whole entry, looked up): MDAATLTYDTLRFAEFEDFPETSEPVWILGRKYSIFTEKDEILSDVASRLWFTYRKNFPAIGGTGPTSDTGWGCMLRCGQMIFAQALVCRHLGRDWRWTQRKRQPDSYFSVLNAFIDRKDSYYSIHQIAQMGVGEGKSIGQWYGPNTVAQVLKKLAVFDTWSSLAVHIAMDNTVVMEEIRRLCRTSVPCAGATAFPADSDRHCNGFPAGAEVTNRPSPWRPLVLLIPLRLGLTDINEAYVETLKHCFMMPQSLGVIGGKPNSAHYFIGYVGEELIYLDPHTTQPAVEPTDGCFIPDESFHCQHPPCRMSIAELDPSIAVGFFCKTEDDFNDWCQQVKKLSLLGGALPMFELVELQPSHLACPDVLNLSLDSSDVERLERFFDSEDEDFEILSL
HKDC1 inhibitor: blocks human hexokinase HKDC1 activity. inhibition, % at 20 µM. recombinant HKDC1, G6PDH/diaphorase resazurin coupled fluorescence. Q2TB90. AID 493160. hit rate 0.16% among 340,000;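 active means inhibition above about 35% when tested at 20 µM, limit read from the data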
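Material – in-house recombinant HK5 (HKDC1) enzyme · Quantity – HKDC1 at 5 µg/mL · Buffer or medium – pH 8.0 Tris buffer with 10 mM MgCl2 · Reagent – glucose with 1 mM ATP · Dosing – single 20 µM dose · Times – reaction time 90 min, room temperature, protected from light · Technique – resorufin fluorescence at 613 nm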
AI-2 QS mod: modulates the Vibrio harveyi AI-2 quorum sensing system; hit rate 0.4% among 300,000; AID 2094; Vibrio harveyi JMH597 AI-2 luminescence/OD600 ratio, 9 h; hits give low values; strain lacks LuxN and CqsS sensors; 0 = neutral-control median; activity change, % at 7.5 µM; in the data active means activity change below about -75%, passing the limit was not always enough; inconclusive means no clear call, values can overlap the other calls;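 further: luminescence divided by OD600 gain over 9 h not by final OD600 alone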
LANA-H2A inh: blocks KSHV LANA binding to histone H2A/H2B; hit rate 0.6% among 320,000; AID 2629; inhibition, % (no concentration beside the values); Q9QR71; cell-free LANA-H2A/H2B peptide, fluorescence polarization; in the data active means inhibition mostly above about 10%, no sharp cut-off; inactive means mostly below about 6.7%
HDAC3 inh: human HDAC3 inhibition. O15379. recombinant HDAC3, fluorogenic peptide/trypsin coupled, fluorescence. inhibition, % at 8.3 µM. hit rate 0.15% among 320,000. AID 2718; in the data active means inhibition above about 26%, passing the limit was not always enough; inconclusive means no clear call, values can overlap the other calls
JMH597 growth rt: retest: blocks Vibrio harveyi JMH597 growth; shares compounds with AI-2 QS mod; OD600 absorbance, 9 h; lacks LuxN and CqsS sensors; AID 2726; hit rate 1% among 750; growth inhibition, % at 7.5 µM;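 active means every replicate shows growth inhibition above 50%; inconclusive means at least half, but not all, replicates pass that cutoff; inactive means fewer than half of replicates pass it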
BB721 const-QS lum: retest counter-screen: BB721 constitutive quorum sensing luminescence decrease | inhibition, % at 7.5 µM | shares compounds with AI-2 QS mod | Vibrio harveyi BB721 luminescence, 9 h | AID 2727 | hit rate 95% among 750;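 active means inhibition above about 80% in every replicate, not just on average, limit read from the data; inconclusive means at least half of replicates past the limit, but not all; inactive means fewer than half of replicates past the limit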
BB721 growth: retest: inhibitors of Vibrio harveyi BB721 growth; shares compounds with AI-2 QS mod; OD600 absorbance, 9 h; hit rate 3% among 750; growth inhibition, % at 7.5 µM; AID 2728;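 active means every replicate shows growth inhibition above 50%; inconclusive means at least half but not all replicates above 50% inhibition; inactive means under half of replicates above 50% inhibition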
AI-2 QS JMH597: Vibrio harveyi AI-2 signaling luminescence modulation – JMH597 strain, confirmation. shares compounds with AI-2 QS mod. Vibrio harveyi JMH597 AI-2 quorum sensing luminescence, 9 h; luxN and CqsS knockout, AI-2 only. hit rate 97% among 750. inhibition, % at 7.5 µM;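 active means every replicate shows more than 75% inhibition of signal versus neutral control wells; inconclusive means half to three quarters of replicates exceed 75% inhibition; inactive means fewer than half of replicates exceed 75% inhibition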
Each line names hits and unclear results; the compound was inactive in the other large screens (follow-up assays come after a bar, where shown).

O=C(OCCCN=C1NS(=O)(=O)c2ccccc21)c1ccccc1F	none
COc1ccccc1CNS(=O)(=O)CCNCCc1ccccc1	none (no result: A1 inh, AI-2 QS mod, LANA-H2A inh, HDAC3 inh)
Cc1nnc(NC(=O)Cn2nc(C)c3ccccc3c2=O)s1	AI-2 QS mod -90.1 | JMH597 growth rt inactive | BB721 const-QS lum 98.4 | BB721 growth inactive | AI-2 QS JMH597 98.9
Cc1ccc(S(=O)(=O)/C=C/c2ccccc2)cc1	AI-2 QS mod -85.2 | JMH597 growth rt inactive | BB721 const-QS lum 92.7 | BB721 growth inactive | AI-2 QS JMH597 99.6
Cc1nn(CC(=O)Nc2ccc(C(=O)N(C)C)cc2)c(=O)c2ccccc12	AI-2 QS mod -89.7 | JMH597 growth rt inactive | BB721 const-QS lum 96.8 | BB721 growth inactive | AI-2 QS JMH597 97.6
COc1ccc(S(=O)(=O)c2nnn(-c3cccc(Cl)c3)c2N)cc1	AI-2 QS mod inconclusive | JMH597 growth rt inactive | BB721 const-QS lum 98.8 | BB721 growth inactive | AI-2 QS JMH597 99.7
COc1ccc(NC(=O)Cc2nnc(SCC(=O)Nc3ccccc3)n2C)cc1	AI-2 QS mod inconclusive | JMH597 growth rt inactive | BB721 const-QS lum inactive | BB721 growth inactive | AI-2 QS JMH597 inactive
COc1ccc(NC(=O)Cn2nc(C)c3ccccc3c2=O)cc1	AI-2 QS mod -91.5 | JMH597 growth rt inactive | BB721 const-QS lum 97.0 | BB721 growth inactive | AI-2 QS JMH597 98.2
CC(C)C(=O)Nc1cccc(COc2ccc(CN(Cc3ccccc3)C(=O)OC(C)(C)C)cc2)c1	none (no result: A1 inh, AI-2 QS mod, LANA-H2A inh, HDAC3 inh)
Cc1ccc(-c2[nH]ncc2C(=O)c2ccc(Br)cc2)c(O)c1	AI-2 QS mod -95.3 | JMH597 growth rt inactive | BB721 const-QS lum 97.4 | BB721 growth inactive | AI-2 QS JMH597 98.1
Cc1noc(C)c1CSc1nc2sc(C)c(C)c2c(=O)n1-c1ccccc1	none
CN(C)C(=O)COc1ncnc2sc(-c3ccccc3)cc12	AI-2 QS mod -84.1 | JMH597 growth rt inactive | BB721 const-QS lum 94.1 | BB721 growth inactive | AI-2 QS JMH597 97.0
Cc1ccc(NC(=O)Cn2nc(C)c3ccccc3c2=O)cc1F	AI-2 QS mod -92.7 | JMH597 growth rt inactive | BB721 const-QS lum 99.2 | BB721 growth inactive | AI-2 QS JMH597 99.4
COc1ccc(CN(C)C(=O)Cn2cnc3c(NCc4ccccc4)ncnc32)cc1OC	none (no result: A1 inh, AI-2 QS mod, LANA-H2A inh, HDAC3 inh)
O=C(C1CCN(c2ncnc3c2nc2n3CCCCC2)CC1)N1CCCCC1	none
CC(=O)NC/C(C)=N\Nc1ccc([N+](=O)[O-])cc1	AI-2 QS mod -86.1 | JMH597 growth rt inactive | BB721 const-QS lum 96.3 | BB721 growth 55.5 | AI-2 QS JMH597 96.4
C(=C\c1nc(-c2ccccc2)no1)/c1ccccc1	AI-2 QS mod -87.9 | JMH597 growth rt inactive | BB721 const-QS lum 94.9 | BB721 growth inactive | AI-2 QS JMH597 96.1
CCCOC(=O)c1ccc(NS(=O)(=O)c2cccs2)cc1	AI-2 QS mod -85.8 | JMH597 growth rt inactive | BB721 const-QS lum 89.1 | BB721 growth inactive | AI-2 QS JMH597 99.0
O=C(COC(=O)c1ccco1)Nc1nc2ccccc2s1	AI-2 QS mod inconclusive | JMH597 growth rt inactive | BB721 const-QS lum 93.7 | BB721 growth inactive | AI-2 QS JMH597 95.4
CCOc1ccc(C(=O)/C=C/c2ccc(SC)cc2)cc1	none
Cc1ccccc1-c1ccc(=O)n(CC(=O)Nc2ccc(S(=O)(=O)N(C)C)cc2)n1	AI-2 QS mod -87.0 | JMH597 growth rt inactive | BB721 const-QS lum 92.8 | BB721 growth inactive | AI-2 QS JMH597 96.5
O=C(NCc1cccnc1)C1CCN(S(=O)(=O)c2cccnc2)CC1	none
O=C(Nc1cccc(C(F)(F)F)c1)C1CCN(S(=O)(=O)c2cccnc2)CC1	AI-2 QS mod -83.1 | JMH597 growth rt inactive | BB721 const-QS lum 91.8 | BB721 growth inactive | AI-2 QS JMH597 94.0
COc1nc(OC)nc(N2CCC(NC(=O)C(Cc3cccc(OC)c3OC)NC(C)=O)CC2)n1 (stereo not given)	none
Cc1ccc(CNC(=O)C2CCN(S(=O)(=O)c3cccnc3)CC2)cc1	AI-2 QS mod inconclusive | JMH597 growth rt inactive | BB721 const-QS lum 92.8 | BB721 growth inactive | AI-2 QS JMH597 95.0
OC(CCCN1CCCCC1)(c1ccccc1)c1ccc(C(F)(F)F)cc1 (stereo not given)	none (no result: A1 inh, AI-2 QS mod, LANA-H2A inh, HDAC3 inh)
CCOC(=O)N1CCC(N2CCCC(C(=O)c3cccc(OC(C)C)c3)C2)CC1 (stereo not given)	none
Cc1ccc(NC(=O)C2CCN(S(=O)(=O)c3cccnc3)CC2)cc1C	AI-2 QS mod -88.8 | JMH597 growth rt inactive | BB721 const-QS lum 94.7 | BB721 growth inactive | AI-2 QS JMH597 96.2
COc1cc(C(=O)NCCc2c[nH]c3ccccc23)ccc1OCc1c(C)noc1C	none
O=C1[C@H]2[C@H](C=CC[C@H]2C(=O)N2CCOCC2)CCN1Cc1ccccc1	none
Cc1ccc(SCCNS(=O)(=O)c2ccc(F)cc2)cc1	AI-2 QS mod -93.9 | JMH597 growth rt inactive | BB721 const-QS lum 93.6 | BB721 growth inactive | AI-2 QS JMH597 94.6
Cn1c2c(c(=O)n3ncnc13)CCCC2	none
COc1ccc2nc(NNC(=O)C3COc4ccccc4O3)sc2c1 (stereo not given)	AI-2 QS mod -85.4 | JMH597 growth rt inactive | BB721 const-QS lum 91.9 | BB721 growth inactive | AI-2 QS JMH597 94.9
CC(=O)Nc1cc2c3ccccc3n(C)c2cc1[N+](=O)[O-]	none (no result: A1 inh, AI-2 QS mod, LANA-H2A inh, HDAC3 inh)
CCOC(=O)N1CCN(Cc2ccccc2Cl)CC1	none (no result: AI-2 QS mod)
CN(c1ccccc1)S(=O)(=O)c1ccc(C(=O)NNC(=O)c2ccccc2F)cc1	none (no result: A1 inh, AI-2 QS mod, LANA-H2A inh, HDAC3 inh)
O=c1[nH]c(=O)n(Cc2ccc(Oc3ccccc3)cc2)cc1Br	AI-2 QS mod -85.7 (no result: ATG4B inhibitor, HKDC1 inhibitor) | JMH597 growth rt inactive | BB721 const-QS lum 92.8 | BB721 growth inactive | AI-2 QS JMH597 95.3
COCCc1nc2ccc(C(=O)N3CCCCC3COC)cc2o1 (stereo not given)	HDAC3 inh inconclusive
Cc1ccccc1Nc1nc(N)nc(COc2ccc(C#N)cc2)n1	AI-2 QS mod -83.4 | JMH597 growth rt inactive | BB721 const-QS lum 92.9 | BB721 growth inactive | AI-2 QS JMH597 95.6
CC(C)c1ccc(OCC(=O)N2CCc3ccccc3C2)cc1	AI-2 QS mod inconclusive | JMH597 growth rt inactive | BB721 const-QS lum 84.9 | BB721 growth inactive | AI-2 QS JMH597 90.0
